Measurements reported in ChEMBL document CHEMBL1938239, “Novel analgesic/anti-inflammatory agents: diarylpyrrole acetic esters endowed with nitric oxide releasing properties” (J Med Chem, 2011).
pIC50: −log10 of the molar value. The source made the active and inactive calls. No cut-off for these calls is given here.

Assays:
[1] = biological target: T1, Prostaglandin G/H synthase 1 (Mus musculus) (UniProt P22437); test: Inhibition of COX-1-mediated PGE2 production in arachidonic acid-stimulated mouse J774 cells at 10 uM incubated for 15 mins prior to arachidonic acid-challenge by radioimmunoassay; assay type: cell-based
T1 sequence (whole entry): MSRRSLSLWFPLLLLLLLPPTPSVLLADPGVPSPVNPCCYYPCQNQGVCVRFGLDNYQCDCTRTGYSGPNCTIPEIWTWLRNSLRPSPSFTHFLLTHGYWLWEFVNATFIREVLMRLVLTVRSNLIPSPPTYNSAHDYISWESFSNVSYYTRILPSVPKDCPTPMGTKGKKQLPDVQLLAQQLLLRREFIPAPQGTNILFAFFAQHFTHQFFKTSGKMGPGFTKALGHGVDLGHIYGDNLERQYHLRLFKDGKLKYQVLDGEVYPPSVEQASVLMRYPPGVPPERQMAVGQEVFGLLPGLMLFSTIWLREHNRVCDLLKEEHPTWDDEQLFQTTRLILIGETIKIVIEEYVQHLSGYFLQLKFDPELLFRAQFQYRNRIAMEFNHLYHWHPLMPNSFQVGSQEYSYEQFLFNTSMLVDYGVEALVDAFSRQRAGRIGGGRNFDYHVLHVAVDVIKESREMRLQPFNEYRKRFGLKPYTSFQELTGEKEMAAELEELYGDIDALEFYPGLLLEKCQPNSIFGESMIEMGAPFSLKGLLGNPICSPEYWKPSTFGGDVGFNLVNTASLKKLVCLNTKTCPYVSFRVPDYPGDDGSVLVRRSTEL
In short: (§1)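 J774 murine macrophages grown in DMEM with 10% FBS and allowed to adhere for 2 h at 37 °C. Where inhibition exceeded 50%, 0.01–1 μM was also tested. Supernatant PGE2 was measured by RIA as % inhibition versus control, in triplicate wells over three experiments. IC50 came from a sigmoidal variable-slope fit.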

[2] = biological target: T2, Prostaglandin G/H synthase 1 (Mus musculus, UniProt P22437); test: Inhibition of COX-1-mediated PGE2 production in arachidonic acid-stimulated mouse J774 cells incubated for 15 mins prior to arachidonic acid-challenge by radioimmunoassay; assay type: cell-based
T2 sequence (P22437 whole entry): T1 sequence (whole entry)
In short: as §1, with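 “2 h at 37 °C. Cells were pretreated with compound at 10 μM for 15 min, then given 15 μM arachidonic acid for 30 min at 37” for “2 h at 37”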

[3] = biological target: T3, Prostaglandin G/H synthase 2 (Mus musculus, UniProt Q05769); test: Inhibition of COX-2-mediated PGE2 production in LPS-stimulated mouse J774 cells after 24 hrs by radioimmunoassay; assay type: cell-based
T3 sequence (Q05769 whole entry): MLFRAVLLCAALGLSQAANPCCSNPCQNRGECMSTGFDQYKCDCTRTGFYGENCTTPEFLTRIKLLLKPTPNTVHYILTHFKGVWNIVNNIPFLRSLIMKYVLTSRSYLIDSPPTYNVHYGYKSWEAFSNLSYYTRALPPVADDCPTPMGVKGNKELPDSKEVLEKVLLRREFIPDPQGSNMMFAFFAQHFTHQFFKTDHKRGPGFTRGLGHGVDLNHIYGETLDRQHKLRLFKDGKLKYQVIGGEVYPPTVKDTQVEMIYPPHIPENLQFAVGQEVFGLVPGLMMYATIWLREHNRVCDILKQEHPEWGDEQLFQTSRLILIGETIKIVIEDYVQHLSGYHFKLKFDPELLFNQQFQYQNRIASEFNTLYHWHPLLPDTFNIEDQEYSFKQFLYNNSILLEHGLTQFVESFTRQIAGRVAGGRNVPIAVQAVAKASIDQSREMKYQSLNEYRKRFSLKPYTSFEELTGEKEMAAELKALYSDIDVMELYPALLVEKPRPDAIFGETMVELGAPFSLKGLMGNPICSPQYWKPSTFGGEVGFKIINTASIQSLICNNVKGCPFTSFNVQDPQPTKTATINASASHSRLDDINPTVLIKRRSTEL

J774 = test: Selectivity ratio of IC50 for COX1 in mouse J774 cells to IC50 for COX2 in mouse J774 cells; assay type: cell-based
In short: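 Ratio of J774 IC50s, COX-1 over COX-2. For COX-1, cells were pretreated with compound for 15 min, then given 15 μM arachidonic acid for 30 min at 37 °C. For COX-2, cells received E. coli LPS 10 μg/mL for 24 h with compound at 0.01–10 μM. PGE2 was measured by RIA in triplicate wells over three experiments. IC50 came from a sigmoidal fit.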

[4] = biological target: T4, Prostaglandin G/H synthase 2 (Mus musculus) (UniProt Q05769); test: Inhibition of COX-2-mediated PGE2 production in LPS-stimulated mouse J774 cells at 0.001 uM after 24 hrs by radioimmunoassay; assay type: cell-based
T4 sequence (whole entry): T3 sequence (Q05769 whole entry)

[5] = biological target: T1, Prostaglandin G/H synthase 1 (Mus musculus); test: Inhibition of COX-1-mediated PGE2 production in arachidonic acid-stimulated mouse J774 cells at 1 uM incubated for 15 mins prior to arachidonic acid-challenge by radioimmunoassay; assay type: cell-based; in short: as §1
Aorta [6] = test: Vasorelaxation activity against KCl-induced contraction in isolated Wistar rat thoracic endothelium-denulated aortic rings; assay type: functional, tissue-based
In short: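 Endothelium-denuded thoracic aortic rings from male Wistar rats (250−350 g); denudation confirmed by <10% relaxation to 10 μM ACh. Rings precontracted with 30 mM KCl; compound added at 3-fold increasing concentrations, 1 nM to 10 μM. Isometric tension recorded. Emax given as % of KCl tone; pIC50 derived. Mean ± standard error of 6−10 experiments; repeated with 1 μM ODQ.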

Aorta [7] = test: Vasorelaxation activity against KCl-induced contraction in isolated Wistar rat thoracic endothelium-denulated aortic rings in the presence of guanylate cyclase inhibitor ODQ; assay type: functional, tissue-based
In short: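 Thoracic aortic rings from male Wistar rats (250–350 g), endothelium removed by rubbing; rings relaxing ≥10% to ACh 10 μM on KCl 30 mM tone were discarded. ODQ 1 μM was incubated, then rings were contracted with KCl 30 mM and given 3-fold increasing concentrations of 1 nM–10 μM.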

Rattus norvegicus [8] = test: Antiinflammatory activity against carrageenan-induced edema in Sprague-Dawley rat assessed as right hind paw volume at 20 mg/kg, po administered 4 hrs post challenge measured after 60 mins; assay type: functional
In short: (§2)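 Rats received intraplantar carrageenan. Right hind paw volume was measured 4 h after the carrageenan injection and compared with saline/carrageenan-treated controls. Oral dosing in CMC vehicle; volume recorded at 60 min after treatment.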

Rattus norvegicus [9] = test: Antiinflammatory activity against carrageenan-induced edema in Sprague-Dawley rat assessed as right hind paw volume at 40 mg/kg, po administered 4 hrs post challenge measured after 60 mins; assay type: functional; in short: as §2
[10] = biological target: T1, Prostaglandin G/H synthase 1 (Mus musculus); test: Inhibition of COX-1-mediated PGE2 production in arachidonic acid-stimulated mouse J774 cells at 0.1 uM incubated for 15 mins prior to arachidonic acid-challenge by radioimmunoassay; assay type: cell-based; in short: as §1
Mus musculus = test: Analgesic activity in Swiss albino mouse abdominal constriction model assessed as reduction in acetic acid-induced writhing response for 10 mins at 20 to 40 mg/kg, po administered 30 mins prior to acetic acid-challenge measured after 5 mins relative to vehicle-treated control; assay type: functional, organism-based; settings: Abdomen
In short: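 Male Swiss albino mice (23−25 g); 0.6% acetic acid (10 mL/kg) injected ip. Stretching movements counted for 10 min, starting 5 min after administration. Oral doses in carboxymethylcellulose (CMC) vehicle, compared with vehicle-treated mice.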

Rattus norvegicus [11] = test: Antiinflammatory activity against carrageenan-induced paw edema in Sprague-Dawley rat assessed as paw weight at 20 mg/kg, po administered 4 hrs post challenge measured after 30 mins (reference value: 62.5+/-3.1 g); assay type: functional
Rattus norvegicus [12] = test: Antiinflammatory activity against carrageenan-induced paw edema in Sprague-Dawley rat assessed as paw weight at 20 mg/kg, po administered 4 hrs post challenge measured after 60 mins (reference value: 62.5+/-3.1 g); assay type: functional
Rattus norvegicus [13] = test: Antiinflammatory activity against carrageenan-induced paw edema in Sprague-Dawley rat assessed as paw weight at 20 mg/kg, po administered 4 hrs post challenge measured after 120 mins (reference value: 62.5+/-3.1 g); assay type: functional
Rattus norvegicus [14] = test: Antiinflammatory activity against carrageenan-induced paw edema in Sprague-Dawley rat assessed as paw weight at 40 mg/kg, po administered 4 hrs post challenge measured after 30 mins (reference value: 63.2+/-3.3 g); assay type: functional
Rattus norvegicus [15] = test: Antiinflammatory activity against carrageenan-induced paw edema in Sprague-Dawley rat assessed as paw weight at 40 mg/kg, po administered 4 hrs post challenge measured after 60 mins (reference value: 63.2+/-3.3 g); assay type: functional
Rattus norvegicus [16] = test: Antiinflammatory activity against carrageenan-induced paw edema in Sprague-Dawley rat assessed as paw weight at 40 mg/kg, po administered 4 hrs post challenge measured after 120 mins (reference value: 63.2+/-3.3 g); assay type: functional

Row | Structure (SMILES) | inhibition [1] [%] | pIC50 [2] | pIC50 [3] | Ratio IC50 (J774) | inhibition [5] [%] | pIC50 (Aorta [6]) | Activity (Aorta [7]) | Emax (Aorta [6]) [%] | also measured
1 | Cc1c(CC(=O)OCCO)cc(-c2ccc(S(C)(=O)=O)cc2)n1-c1ccc(F)cc1 | 21 | < 5.00 | 7.41 | > 256 |  |  |  |  | 
2 | COc1ccc(-n2c(-c3ccc(S(C)(=O)=O)cc3)cc(CC(=O)OCCCO[N+](=O)[O-])c2C)cc1 |  | < 5.00 | 8.62 | > 4170 | 0 | < 5.00 | inactive |  | inhibition [4]: 39%
3 | Cc1c(CC(=O)OCCCO[N+](=O)[O-])cc(-c2ccc(S(C)(=O)=O)cc2)n1-c1cccc(F)c1 | 75 | 5.96 | 8.14 | 151 | 50 | < 5.00 | inactive | 39 | Activity (Rattus norvegicus [8]): 2.05 mL; Activity (Rattus norvegicus [9]): 1.96 mL; inhibition [10]: 20%; Activity (Mus musculus): inactive; Activity (Rattus norvegicus [11]): 43.2 g; Activity (Rattus norvegicus [12]): 45.1 g; Activity (Rattus norvegicus [13]): 40.7 g; Activity (Rattus norvegicus [14]): 45.5 g; Activity (Rattus norvegicus [15]): 44.9 g; Activity (Rattus norvegicus [16]): 36.8 g
4 | COc1ccc(-n2c(-c3ccc(S(C)(=O)=O)cc3)cc(CC(=O)OCCO)c2C)cc1 | 5 | < 5.00 |  | > 9.1 |  |  |  |  | 
5 | Cc1c(CC(=O)OCCCO[N+](=O)[O-])cc(-c2ccc(S(C)(=O)=O)cc2)n1-c1ccc(F)cc1 | 28 | < 5.00 | 7.43 | > 269 |  | < 5.00 | inactive | 41 | 
6 | Cc1c(CC(=O)OCCCO)cc(-c2ccc(S(C)(=O)=O)cc2)n1-c1ccc(F)cc1 | 0 | < 5.00 | 7.25 | > 179 |  |  |  |  | 
7 | O=[N+]([O-])OCC(CO[N+](=O)[O-])O[N+](=O)[O-] [NITROGLYCERIN] |  |  |  |  |  | 6.90 |  | 73 | 
8 | CSc1ccc(-n2c(-c3ccc(S(C)(=O)=O)cc3)cc(CC(=O)OCCO)c2C)cc1 | 62 | 5.50 |  | 37.4 | 40 |  |  |  | inhibition [10]: 11%
9 | CSc1ccc(-n2c(-c3ccc(S(C)(=O)=O)cc3)cc(CC(=O)OCCCO[N+](=O)[O-])c2C)cc1 | 0 | < 5.00 |  | > 370 |  | < 5.00 | inactive |  | 
10 | COc1ccc(-n2c(-c3ccc(S(C)(=O)=O)cc3)cc(CC(=O)OCCCO)c2C)cc1 | 27 | < 5.00 |  | > 14.3 |  |  |  |  | 
